Where a SMILES comes first, the peptide text is derived from it. Where no end group is shown, it is not given here. [ ]: non-standard residue; d: D form.
What was measured:
[1] = tested on: H22 tumors in BALB/c mice; assay: H22 tumor model; assay type: in vivo, mouse; details: daily for 14 days, LFP-D1 3 mg/kg, LFOP 5.8 mg/kg, n = 5
How it was run: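 H22 cells (2 × 10^6) are injected subcutaneously into the right flank of six-week-old female BALB/c mice. Dosing is daily once tumors reach about 50 mm3: 3 mg/kg, 2.5 mg/kg, both combined, or 5.8 mg/kg of the fused peptide (equimolar to 3 mg/kg). Tumor volume (½ × length × width × height) and body weight are recorded every two days over 14 days of treatment.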

human LAG-3/FGL1 = target: T1, human LAG-3/FGL1 (Homo sapiens, UniProt P18627); assay: Blocking assay of hLAG-3/hFGL1 interaction on CHO-K1-hLAG-3 cells; assay type: binding; details: 100 μmol/L, n = 3, compared with LFP-D1
T1 sequence (P18627 23-525): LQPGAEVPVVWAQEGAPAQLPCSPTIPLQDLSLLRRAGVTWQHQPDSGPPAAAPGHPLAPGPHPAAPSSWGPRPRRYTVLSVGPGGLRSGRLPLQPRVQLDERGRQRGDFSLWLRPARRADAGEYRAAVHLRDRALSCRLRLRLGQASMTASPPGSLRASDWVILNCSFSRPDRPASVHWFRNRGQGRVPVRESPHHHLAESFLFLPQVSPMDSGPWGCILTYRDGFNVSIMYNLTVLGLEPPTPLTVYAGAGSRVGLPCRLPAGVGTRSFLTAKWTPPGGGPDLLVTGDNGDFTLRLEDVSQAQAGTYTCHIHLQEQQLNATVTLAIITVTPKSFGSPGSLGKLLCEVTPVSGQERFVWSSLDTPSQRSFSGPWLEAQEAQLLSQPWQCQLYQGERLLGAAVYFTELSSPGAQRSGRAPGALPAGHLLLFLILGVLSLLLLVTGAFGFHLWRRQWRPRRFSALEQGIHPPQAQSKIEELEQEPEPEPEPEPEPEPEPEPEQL
How it was run: (§1)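 Cells stably expressing human (CHO-K1-hLAG-3) or mouse (CHO-K1-mLAG-3) LAG-3 are pre-incubated with test peptide at graded concentrations for 30 min at 4 °C. Recombinant FGL1-Fc of the matching species is then added for 30 min at 4 °C, followed by PE anti-human IgG1 (anti-Fc). MFI is read by flow cytometry. Blocking % = (MFI no-peptide control − MFI peptide)/MFI no-peptide control × 100. Cells given only anti-Fc-PE serve as background. IC50 is taken from dose–response curves.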

hPD-1/hPD-L1 = hPD-1/hPD-L1 (Homo sapiens, UniProt Q9NZQ7); assay: Blocking assay of hPD-1/hPD-L1 interaction; assay type: binding; details: 100 μmol/L, n = 3, compared with OPBP-1(8–12)
hPD-1/hPD-L1, sequence (Q9NZQ7 19-239 limits assumed): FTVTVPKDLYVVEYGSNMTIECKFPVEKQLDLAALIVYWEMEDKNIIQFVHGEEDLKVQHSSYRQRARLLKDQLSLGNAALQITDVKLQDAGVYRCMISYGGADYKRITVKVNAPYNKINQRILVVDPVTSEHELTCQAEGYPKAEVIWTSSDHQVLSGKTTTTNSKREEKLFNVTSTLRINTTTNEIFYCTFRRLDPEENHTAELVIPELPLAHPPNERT

[2] = tested on: MC38 tumors in C57BL/6 mice; assay: MC38 tumor model, LFOP alone or combined with radiotherapy; assay type: in vivo, mouse
How it was run: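 In MC38 tumor-bearing C57BL/6 mice, tumors of about 100 mm3 receive local 20 Gy irradiation. Test peptide at 5.8 mg/kg is given starting the same day, with or without irradiation; saline and RT-alone groups are included. Tumor volume (½ × length × width × height) and body weight are recorded every two days for 14 days, and tumors are weighed at the end. n = 5.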

[3] = In vivo toxicity analysis in MC38 tumor-bearing mice; design: species or system mouse
mouse LAG-3-His protein = target: T2, mouse LAG-3-His protein (Mus musculus, UniProt Q61790); assay: MST binding affinity to mLAG-3
T2 sequence (Q61790 24-521): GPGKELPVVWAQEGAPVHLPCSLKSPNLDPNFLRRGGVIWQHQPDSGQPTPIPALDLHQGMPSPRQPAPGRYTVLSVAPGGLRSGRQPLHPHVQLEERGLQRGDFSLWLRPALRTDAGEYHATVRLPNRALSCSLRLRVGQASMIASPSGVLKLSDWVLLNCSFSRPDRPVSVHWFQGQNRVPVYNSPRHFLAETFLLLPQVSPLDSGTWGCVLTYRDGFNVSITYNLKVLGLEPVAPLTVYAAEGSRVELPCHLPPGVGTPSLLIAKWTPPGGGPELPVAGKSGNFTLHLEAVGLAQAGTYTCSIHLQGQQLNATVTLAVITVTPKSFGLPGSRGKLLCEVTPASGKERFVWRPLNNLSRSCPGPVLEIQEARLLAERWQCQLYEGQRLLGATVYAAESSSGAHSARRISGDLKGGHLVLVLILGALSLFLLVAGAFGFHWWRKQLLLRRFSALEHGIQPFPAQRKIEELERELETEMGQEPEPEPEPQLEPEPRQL
How it was run: (§2)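 His-tagged LAG-3 (human or mouse) is labeled with RED-tris-NTA 2nd-generation dye. Test peptide is serially diluted in PBST (0.05% Tween-20) and mixed with an equal volume of labeled protein at room temperature for 5 min. Samples are loaded into capillaries for microscale thermophoresis, and KD is fitted from the dose–response curves.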

mouse LAG-3/FGL1 = target: T3, mouse LAG-3/FGL1 (Mus musculus, UniProt Q61790); assay: Blocking assay of mLAG-3/mFGL1 interaction on CHO-K1-mLAG-3 cells; assay type: binding
T3 sequence (Q61790 24-521): T2 sequence (Q61790 24-521)
How it was run: as §1

Human LAG-3-His protein = target: T4, Human LAG-3-His protein (Homo sapiens, UniProt P18627); assay: MST binding affinity to hLAG-3
T4 sequence (P18627 23-525): T1 sequence (P18627 23-525)
How it was run: as §2

[4] = LFP-D1 treatment vs normal saline, n = 5

Row | Compound | Tumor growth in H22 tumor model [1] | Blocking efficacy on hLAG-3/hFGL1 interaction (human LAG-3/FGL1) | Blocking efficacy on hPD-1/hPD-L1 interaction (hPD-1/hPD-L1) | Tumor progression of MC38 tumors ([2]; LFOP 5.8 mg/kg alone, 14 days, n = 5) | Tumor growth of MC38 tumors ([2]; LFOP 5.8 mg/kg combined with RT (local 20 Gy), 14 days, n = 5) | Tregs after treatment ([2]; treatment with LFOP, data not shown) | Histopathology of major organs (H&E staining) ([3]; heart, liver, spleen, lung, kidney after treatment with LFOP, RT or both) | Body weight of the mice among groups at ultimate time ([3]; normal saline, RT 20 Gy, LFOP 5.8 mg/kg, LFOP + RT, 14 days, n = 5) | ALT and AST levels in serum ([3]; normal saline, RT 20 Gy, LFOP 5.8 mg/kg, LFOP + RT, n = 5) | Kd (mouse LAG-3-His protein) [µM] | IC50 (mouse LAG-3/FGL1) [µM] | Kd (Human LAG-3-His protein) [µM] | Liver index ([3]; LFP-D1 treatment vs normal saline, liver weight (mg) to body weight (g), n = 5) | ALT level in mice serum [3, 4] | AST level in mice serum [3, 4]
1 | CSCC[C@@H](N)C(=O)N[C@@H](Cc1c[nH]cn1)C(=O)N[C@@H](CCCNC(=N)N)C(=O)N1CCC[C@H]1C(=O)N1CCC[C@H]1C(=O)N[C@@H](CO)C(=O)N[C@@H](C(=O)NCC(=O)N[C@@H](CO)C(=O)N[C@H](CCCNC(=N)N)C(=O)N[C@@H](C(=O)N[C@H](Cc1ccc(O)cc1)C(=O)N[C@H](CO)C(=O)N[C@H](Cc1ccccc1)C(=O)O)C(C)C)[C@H](C)O [LFOP] (H-[dM]HRPPS[dT]GS[dR][dV][dY][dS][dF]-OH; N-terminus and C-terminus assumed) | significantly inhibited the tumor growth | in line with its parental peptide | in line with its parental peptide | slowed tumor progression | effectively controlled tumor growth even partial regression | decreased | no abnormalities | no significant differences | indiscriminate | – | – | – | – | – | –
2 | CSCC[C@@H](N)C(=O)N[C@@H](Cc1c[nH]cn1)C(=O)N[C@@H](CCCNC(=N)N)C(=O)N1CCC[C@H]1C(=O)N1CCC[C@H]1C(=O)N[C@@H](CO)C(=O)N[C@@H](C(=O)O)[C@H](C)O [LFP-D1] (H-[dM]HRPPS[dT]-OH) | – | – | – | – | – | – | – | – | – | 10.9 ± 3.3 | 17.5 ± 2.2 | 15.7 ± 6.7 | no significant difference | no significant difference | no significant difference
3 | MHRPPST [LFP-6] | – | – | – | – | – | – | – | – | – | 14.6 ± 3.3 | 47.2 ± 2.2 | 16.1 ± 5.5 | – | – | –

Source: PMC10935467 (Acta Pharmaceutica Sinica. B, 2023)
